Molecules are shown by their SMILES. Where a name gives a salt, the structure may show the parent alone.

In assay [1] the target is T1, Sodium-dependent dopamine transporter (Rattus norvegicus, UniProt P23977). In words: Inhibition of [3H]DA uptake at DAT in Sprague-Dawley rat striatum. A digest of the protocol: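 Uptake of [3H]dopamine into the S1 fraction of rat striatal homogenate; IC50 from curves fit by nonlinear regression.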
Assay [2] concerns the target Monoamine transporters; Norepinephrine & serotonin (Rattus norvegicus) (UniProt P31652+Q9WTR4). Kind of assay: Selectivity for rat NET over rat 5HTT. Type of assay: protein assay.
In assay [3] the target is Norepinephrine transporter (Rattus norvegicus, UniProt Q9WTR4). In words: Displacement of [3H]nisoxetine from NET in Sprague-Dawley rat cortical tissue. In general terms: In a radioligand displacement assay an active substance lowers the binding of a labelled ligand.
Norepinephrine transporter, sequence (Q9WTR4 whole entry): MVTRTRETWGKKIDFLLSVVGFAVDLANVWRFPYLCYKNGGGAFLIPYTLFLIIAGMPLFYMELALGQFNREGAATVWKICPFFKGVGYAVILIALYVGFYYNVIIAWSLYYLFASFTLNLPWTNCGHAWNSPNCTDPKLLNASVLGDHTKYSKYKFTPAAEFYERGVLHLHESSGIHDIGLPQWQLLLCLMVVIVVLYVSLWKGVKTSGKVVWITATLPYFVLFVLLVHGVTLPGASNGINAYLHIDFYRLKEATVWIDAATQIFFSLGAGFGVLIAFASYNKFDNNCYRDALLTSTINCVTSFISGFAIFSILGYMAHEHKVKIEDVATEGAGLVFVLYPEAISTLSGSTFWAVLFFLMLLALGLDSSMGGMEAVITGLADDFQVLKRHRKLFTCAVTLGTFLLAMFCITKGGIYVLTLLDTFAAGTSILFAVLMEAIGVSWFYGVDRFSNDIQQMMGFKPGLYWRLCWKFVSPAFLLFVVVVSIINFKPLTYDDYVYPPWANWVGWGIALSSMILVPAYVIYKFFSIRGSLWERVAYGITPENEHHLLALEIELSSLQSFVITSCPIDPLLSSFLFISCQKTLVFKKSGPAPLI
Assay [4] concerns the target Sodium-dependent serotonin transporter (Rattus norvegicus) (UniProt P31652). In words: Displacement of [3H]citalopram from 5HTT in Sprague-Dawley rat cerebrum at 10 uM.
Assay [5] concerns the target Monoamine transporters; Norepininephrine & dopamine (Rattus norvegicus) (UniProt P23977+Q9WTR4). In words: Selectivity for rat DAT over rat NET. It is filed as protein assay.
For assay [6], the target named is T1, Sodium-dependent dopamine transporter. In words: Displacement of [3H]WIN-35428 from DAT in Sprague-Dawley rat striatum.
In assay [7] the target is Monoamine transporters; serotonin & dopamine (Rattus norvegicus) (UniProt P31652+P23977). In words: Selectivity for rat DAT over rat 5HTT. It is filed as protein assay.
Monoamine transporters; serotonin & dopamine (Rattus norvegicus), sequence (P23977 whole entry, looked up): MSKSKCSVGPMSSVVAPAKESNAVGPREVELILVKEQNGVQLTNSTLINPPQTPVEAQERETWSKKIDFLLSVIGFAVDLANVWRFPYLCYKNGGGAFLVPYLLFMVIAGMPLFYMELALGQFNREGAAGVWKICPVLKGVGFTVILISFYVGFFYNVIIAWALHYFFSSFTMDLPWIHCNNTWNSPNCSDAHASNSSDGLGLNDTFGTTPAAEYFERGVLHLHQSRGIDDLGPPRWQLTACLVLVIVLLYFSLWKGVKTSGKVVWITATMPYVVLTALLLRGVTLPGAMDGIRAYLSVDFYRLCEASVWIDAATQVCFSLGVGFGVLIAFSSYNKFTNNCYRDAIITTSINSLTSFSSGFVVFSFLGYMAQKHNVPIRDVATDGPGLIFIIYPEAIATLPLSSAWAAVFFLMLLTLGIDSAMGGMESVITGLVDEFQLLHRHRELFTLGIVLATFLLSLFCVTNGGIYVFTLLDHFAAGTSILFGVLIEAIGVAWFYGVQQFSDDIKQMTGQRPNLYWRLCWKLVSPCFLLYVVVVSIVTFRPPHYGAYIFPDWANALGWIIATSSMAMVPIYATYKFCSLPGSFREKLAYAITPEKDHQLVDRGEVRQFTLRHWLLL
Monoamine transporters; serotonin & dopamine (Rattus norvegicus), sequence (P31652 whole entry, looked up): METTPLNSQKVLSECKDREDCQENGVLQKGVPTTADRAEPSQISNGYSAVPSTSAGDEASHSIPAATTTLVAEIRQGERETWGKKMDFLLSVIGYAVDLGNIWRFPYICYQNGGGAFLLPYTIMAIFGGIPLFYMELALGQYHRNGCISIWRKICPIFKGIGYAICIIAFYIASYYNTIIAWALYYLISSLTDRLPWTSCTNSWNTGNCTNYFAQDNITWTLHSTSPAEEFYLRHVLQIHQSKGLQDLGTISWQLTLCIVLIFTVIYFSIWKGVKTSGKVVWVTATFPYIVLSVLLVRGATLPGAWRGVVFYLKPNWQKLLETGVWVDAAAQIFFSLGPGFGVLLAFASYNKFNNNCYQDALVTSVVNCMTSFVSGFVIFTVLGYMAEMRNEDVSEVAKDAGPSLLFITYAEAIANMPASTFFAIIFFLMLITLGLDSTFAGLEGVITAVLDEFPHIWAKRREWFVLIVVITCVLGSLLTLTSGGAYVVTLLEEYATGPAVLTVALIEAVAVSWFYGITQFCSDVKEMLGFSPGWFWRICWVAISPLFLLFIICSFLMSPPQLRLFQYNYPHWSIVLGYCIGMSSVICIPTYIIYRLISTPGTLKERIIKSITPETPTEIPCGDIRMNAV
The target in assay [8] is Sodium-dependent serotonin transporter (Rattus norvegicus, UniProt P31652). In words: Displacement of [3H]citalopram from 5HTT in Sprague-Dawley rat cerebrum. The essentials:
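Rat cortical P2 fraction in 25 mM sodium phosphate, pH 7.7 at 0 °C; 2 nM [3H]citalopram, 3 h at 0 °C; filtration. Nonspecific binding with 1 µM clomipramine. Compounds in water, dilute DMSO or methanol (≤0.3% solvent). Data corrected for filter binding; IC50 by nonlinear regression, Ki by Cheng-Prusoff.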

Sodium-dependent serotonin transporter, sequence (P31652 whole entry): as the sequence (P31652 whole entry, looked up) above
Sodium-dependent serotonin transporter (Rattus norvegicus), sequence (P31652 whole entry): as the sequence (P31652 whole entry, looked up) above
T1 sequence (P23977 whole entry): as the sequence (P23977 whole entry, looked up) above

As for `O[C@H]1CCN2CCCC[C@@H]2[C@H]1c1ccccc1`, the IC50 (usually the concentration needed to halve the response being measured) in assay [1] is 680 nM. The Selectivity ratio is over 28 in assay [2], 3.3 in assay [5] and over 93 in assay [7]. Besides, the figures for the Ki in assay [3] and in assay [6] were 351 nM and 108 nM, respectively. Further, the inhibition (usually the drop in the measured response relative to a control, in per cent) in assay [4] was 12%.
Regarding `C[C@@H]1C[C@H](c2ccccc2)[C@H]2CCCCN2C1`, the Ki (as a rule, a dissociation constant, usually derived from enzyme kinetics or from competition with a known ligand) in assay [8] was determined as 243 nM; in assay [3] it was 76 nM; in assay [6], 119 nM. In addition, in assay [1], it took 248 nM to reach half-maximal inhibition (IC50). Further, the Selectivity ratio in assay [2] is 3.2; in assay [5] it was 0.64; in assay [7], 2.
Regarding `CO[C@H]1CCN2CCCC[C@@H]2[C@H]1c1ccccc1`, the figures for the Ki in assay [8], in assay [3] and in assay [6] were 2070 nM, 63.7 nM and 10.8 nM, respectively. Besides, the IC50 in assay [1] was determined as 61 nM. In addition, the Selectivity ratio was 32 in assay [2], 5.9 in assay [5] and 190 in assay [7]. The compound also registered an inhibition in assay [4] of 73%.
Consider `CC[C@@]1(O)CCN2CCCC[C@@H]2[C@H]1c1ccccc1`, for which the figures for the Selectivity ratio in assay [2], in assay [5] and in assay [7] were over 6.6, 8.69 and over 57, respectively. Besides, the Ki in assay [3] was 1520 nM; in assay [6], 175 nM. This compound also came in with an inhibition in assay [4] of 19%.
In turn, `COC(=O)[C@H](c1ccccc1Cl)[C@H]1CCCCN1` showed an IC50 in assay [1] of 2660 nM. Besides, the inhibition in assay [4] was determined as 22.2%. The same compound displayed a Ki in assay [6] of 1740 nM. Also, the Selectivity ratio in assay [7] is over 5.7.
Take `Clc1ccc([C@@H]2CCCN3CCCC[C@H]23)cc1Cl` (relative stereo): the inhibition constant (Ki) in assay [8] came to 102 nM; in assay [3], 160 nM; in assay [6], 34.6 nM. In addition, half-maximal inhibition in assay [1] (IC50) required 87.6 nM. Also, the Selectivity ratio was 0.64 in assay [2], 4.6 in assay [5] and 3 in assay [7].
Regarding `O=C1CCN2CCCC[C@@H]2[C@H]1c1ccc(Cl)c(Cl)c1` (relative stereo), the Selectivity ratio in assay [2] is 36; in assay [5] it was 20; in assay [7] it was 710. For the same compound, the Ki in assay [3] stood at 280 nM; in assay [6], 14 nM. In assay [4], this compound returned an inhibition of 54%.
In assay [1], `c1ccc(C2CCCNC2)cc1` (stereo not drawn) yielded an IC50 of 1060 nM. Further, the Selectivity ratio in assay [2] came to 19; in assay [5], 0.12; in assay [7] it was 2.2. Also, the Ki in assay [3] turned out to be 534 nM; in assay [6], 4560 nM. Moreover, the inhibition in assay [4] was 53%.
`COC[C@H](c1ccccc1)[C@H]1CCCCN1` (relative stereo) yielded an IC50 in assay [1] of 281 nM. In assay [4], this compound gave an inhibition of 47.8%. The affinity in assay [6] corresponds to a Ki of 89.9 nM. Besides, the Selectivity ratio in assay [7] was found to be 110.
In turn, `COC(=O)[C@H](c1ccccc1)[C@H]1CCCCN1` [DEXMETHYLPHENIDATE HYDROCHLORIDE] came in with a Ki in assay [3] of 270 nM. The inhibition in assay [4] turned out to be 14%.
As to `CC[C@@H]1CCN2CCCC[C@@H]2[C@H]1c1ccccc1`, the Ki in assay [8] came out at 2390 nM; in assay [3], 411 nM; in assay [6], 27.6 nM. For the same compound, the Selectivity ratio in assay [2] amounted to 5.8; in assay [5], 15; in assay [7], 87. Moreover, the inhibition in assay [4] was found to be 80%.
For `CC[C@@H]1CCN2CCCC[C@@H]2[C@H]1c1ccc(Cl)c(Cl)c1`, the Ki in assay [8] was found to be 286 nM; in assay [3], 102 nM; in assay [6], 3.44 nM. For the same compound, the Selectivity ratio in assay [2] came to 2.8; in assay [5], 30; in assay [7], 83.
`CCN1CCCC[C@@H]1[C@H](CO)c1ccccc1` (relative stereo) showed an IC50 in assay [1] of 10400 nM. This compound also registered an inhibition in assay [4] of 16.2%. The same compound gave a Ki in assay [6] of 2100 nM. The Selectivity ratio in assay [7] was over 4.8.
On to `Clc1ccc([C@H]2CCCN3CCCC[C@H]23)cc1Cl` (relative stereo), for which the figures for the Ki in assay [8], in assay [3] and in assay [6] were 121 nM, 28.4 nM and 3.39 nM, respectively. Moreover, the IC50 in assay [1] stood at 11 nM. Also, the Selectivity ratio in assay [2] is 4.3; in assay [5] it was 8.4; in assay [7], 36.
For `OC[C@H](c1ccc(Cl)c(Cl)c1)[C@H]1CCCCN1` (relative stereo), the Ki in assay [8] was 276 nM; in assay [6] it was 3.91 nM. Also, in assay [1], the IC50 was 22.5 nM. This compound showed an inhibition in assay [4] of 94.6%. In assay [7], the Selectivity ratio turned out to be 71.
In the case of `c1ccc([C@H]2CCCN3CCCC[C@H]23)cc1` (relative stereo), the Ki was determined as 5140 nM in assay [8], 138 nM in assay [3] and 76.2 nM in assay [6]. The same compound displayed an IC50 in assay [1] of 244 nM. In addition, the figures for the Selectivity ratio in assay [2], in assay [5] and in assay [7] were 37, 1.8 and 67, respectively.
For `COC(=O)[C@H](c1ccc(Cl)c(Cl)c1)[C@H]1CCCCN1`, the figures for the Ki in assay [8] and in assay [6] were 667 nM and 4.76 nM, respectively. Moreover, the IC50 in assay [1] was determined as 7 nM. Also, the Selectivity ratio in assay [7] came out at 140.
In the case of `O[C@H]1CCN2CCCC[C@@H]2[C@H]1c1ccc(Cl)c(Cl)c1`, the Ki in assay [8] is 168 nM; in assay [3] it was 27.9 nM; in assay [6], 2.46 nM. Also, the Selectivity ratio in assay [2] is 6; in assay [5], 11; in assay [7], 68.
Take `C[C@H]1C[C@H](c2ccccc2)[C@H]2CCCCN2C1`: the Ki turned out to be 427 nM in assay [8], 694 nM in assay [3] and 178 nM in assay [6]. The compound further came in with an IC50 in assay [1] of 368 nM. In addition, the Selectivity ratio in assay [2] was found to be 0.62; in assay [5], 3.9; in assay [7], 2.4.
Regarding `COC(=O)[C@@H](c1ccc(Cl)c(Cl)c1)[C@H]1CCCCN1` (relative stereo), the Ki was 2570 nM in assay [8] and 363 nM in assay [6]. In assay [1], this compound gave an IC50 of 317 nM. Besides, the Selectivity ratio in assay [7] was 7.1.
In the case of `O[C@@H]1CCN2CCCC[C@@H]2[C@H]1c1ccc(Cl)c(Cl)c1`, the figures for the Ki in assay [8], in assay [3] and in assay [6] were 2050 nM, 367 nM and 35.7 nM, respectively. Also, the Selectivity ratio in assay [2] amounted to 5.6; in assay [5] it was 10; in assay [7], 57.
Take `OC[C@H](c1ccccc1)[C@H]1CCCCN1` (relative stereo): the IC50 in assay [1] stood at 1520 nM. In addition, in assay [4], the inhibition was 31%. Further, the Ki in assay [6] was found to be 406 nM. For the same compound, the Selectivity ratio in assay [7] is over 25.
Consider `CC[C@H]1CCN2CCCC[C@@H]2[C@H]1c1ccccc1`, for which the results for the Ki in assay [8], in assay [3] and in assay [6] were 3550 nM, 60.8 nM and 5.51 nM, respectively. Also, the results for the Selectivity ratio in assay [2], in assay [5] and in assay [7] were 58, 11 and 640, respectively. Besides, the inhibition in assay [4] is 86%.
In the case of `CC[C@H]1CCN2CCCC[C@@H]2[C@H]1c1ccc(Cl)c(Cl)c1`, the Ki in assay [8] amounted to 199 nM; in assay [3] it was 98.8 nM; in assay [6] it was 4.12 nM. Further, the values for the Selectivity ratio in assay [2], in assay [5] and in assay [7] were 2, 24 and 48, respectively.
